Assay [1] deals with T1 CTL. Description: 51Cr-release assay. It counts as cell-based. Particulars: without Fab'. Summed up: (§1)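 51Cr-labeled P815 targets (2 × 10^3/well) in DMEM with FCS (5%) and Hepes (10 mM) plus 10-fold peptide dilutions, 10−6–10−13 M. Cloned CTL (6 × 10^3/well) added, 4 h at 37°C, then supernatant 51Cr counted. Specific lysis was derived from spontaneous and total release. Relative activity is the wt half-maximal-lysis concentration divided by the variant's, normalized by relative Kd competitor activity. Triplicates, at least two experiments.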

In assay [2] the test system is S14 CTL. Particulars: ref [4]; cited from earlier work.
Assay [3] concerns S17 CTL. Kind of assay: 51Cr-release assay. The assay is classed as cell-based. Particulars: without Fab'. The procedure, abridged: as §1
In assay [4] the test system is S14 CTL. Kind of assay: 51Cr-release assay. Particulars: without Fab'. The assay is classed as cell-based. The procedure, abridged:
as §1

In assay [5] the test system is S17 CTL. Kind of assay: Interferon γ assay. It counts as cell-based. The procedure, abridged:
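CTL were incubated with peptide-sensitized P815 targets as in the cytotoxicity assay, with peptide derivatives at 10−6–10−11 M, some runs with SF1-1.1.1 Fab′ (anti-Kd α3) to block CD8 participation. After 24 h, supernatant IFN-γ was measured by ELISA and values were normalized to the wt ligand. Triplicates, at least two experiments.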

With IASA-YIASAEK(ABA)I [P255A], in assay [1], the “functional phenotype (antigen recognition versus TCR-ligand binding)” value is listed as “strong agonists”.

Take IASA-YILSAEK(ABA)I [P255L]: the functional phenotype result in assay [2] was “antagonist”.

With IASA-YIPAAEK(ABA)I [S256A], in assay [3], the “functional phenotype (antigen recognition versus TCR-ligand binding)” value is given as “strong agonists”.

For IASA-YIPSAAK(ABA)I [E258A], the “functional phenotype (antigen recognition versus TCR-ligand binding)” value in assay [4] is “weak agonists”.

Regarding IASA-YIPSAEK(ABA)I [WT], the “effect of blocking of CD8 (SF1-1.1.1 Fab') on IFN-γ production” value in assay [5] is “substantially increased”.

With IASA-YISSAEK(ABA)I [P255S], the “functional phenotype (antigen recognition versus TCR-ligand binding)” value in assay [3] was “weak agonists”. Moreover, the “effect of blocking of CD8 (SF1-1.1.1 Fab') on IFN-γ production” value in assay [5] was “substantially increased”.
